Experimental data reported in ChEMBL document CHEMBL1124929, “Indolo[2,1-a]isoquinolines. Syntheses, steroid hormone receptor binding affinities, and cytostatic activity” (1990).

Key:
[1] = biological target: T1, Estrogen receptor (Mus musculus) (UniProt O08537+P19785); assay: (§1) Estrogenic activity in uterotrophic assay in immature mice at 2 ug subcutaneous dose; assay type: functional
Outline: (§2)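 Immature female NMRI mice, 20 days old, in groups of 6-10, were dosed sc once daily for three consecutive days. Compounds were given in PEG/0.9% saline 1:1; vehicle controls were included. Animals were killed 24 h after the last dose. Uteri were fixed in Bouin solution and the effect was taken as uterine dry weight (mg)/body weight (g) ×100, given as mean ± SD.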

[2] = tested on: MCF7; assay: Effect on hormone-dependent MCF-7 human breast cancer cell proliferation at 1x10E-6M; assay type: functional
Outline: (§3)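 Cells were plated at about 2 × 10⁴ per well in six-well dishes. MCF-7 cells were grown in modified improved MEM with 5% NCS, switched to charcoal-treated NCS two weeks before the test, and exposed for 5 days with a re-dose on day 4. MDA-MB 231 cells were grown in McCoy 5a with 10% NCS and exposed for 2 days. Compounds were given 1 day after plating in 0.1% DMSO, with DMSO-matched controls. Read-out was cell number as % T/C, mean of three experiments with six dishes.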

[3] = tested on: MDA-MB-231; assay: Cytostatic effect on hormone-independent MDA-MB 231 human breast cancer cell proliferation at5x10E-6M; assay type: functional; outline: as §3
[4] = tested on: MDA-MB-231; assay: Cytostatic effect on hormone-independent MDA-MB 231 human breast cancer cell proliferation at 1x10E-6M; assay type: functional; outline: as §3
[5] = biological target: T2, Androgen receptor (Mus musculus) (UniProt P19091); assay: Relative effect on seminal vesicle weight in adult and castrated mice supplemented with 0.3 mg TP at 1000 ug dose; assay type: functional, tissue-based
T2 sequence (whole entry): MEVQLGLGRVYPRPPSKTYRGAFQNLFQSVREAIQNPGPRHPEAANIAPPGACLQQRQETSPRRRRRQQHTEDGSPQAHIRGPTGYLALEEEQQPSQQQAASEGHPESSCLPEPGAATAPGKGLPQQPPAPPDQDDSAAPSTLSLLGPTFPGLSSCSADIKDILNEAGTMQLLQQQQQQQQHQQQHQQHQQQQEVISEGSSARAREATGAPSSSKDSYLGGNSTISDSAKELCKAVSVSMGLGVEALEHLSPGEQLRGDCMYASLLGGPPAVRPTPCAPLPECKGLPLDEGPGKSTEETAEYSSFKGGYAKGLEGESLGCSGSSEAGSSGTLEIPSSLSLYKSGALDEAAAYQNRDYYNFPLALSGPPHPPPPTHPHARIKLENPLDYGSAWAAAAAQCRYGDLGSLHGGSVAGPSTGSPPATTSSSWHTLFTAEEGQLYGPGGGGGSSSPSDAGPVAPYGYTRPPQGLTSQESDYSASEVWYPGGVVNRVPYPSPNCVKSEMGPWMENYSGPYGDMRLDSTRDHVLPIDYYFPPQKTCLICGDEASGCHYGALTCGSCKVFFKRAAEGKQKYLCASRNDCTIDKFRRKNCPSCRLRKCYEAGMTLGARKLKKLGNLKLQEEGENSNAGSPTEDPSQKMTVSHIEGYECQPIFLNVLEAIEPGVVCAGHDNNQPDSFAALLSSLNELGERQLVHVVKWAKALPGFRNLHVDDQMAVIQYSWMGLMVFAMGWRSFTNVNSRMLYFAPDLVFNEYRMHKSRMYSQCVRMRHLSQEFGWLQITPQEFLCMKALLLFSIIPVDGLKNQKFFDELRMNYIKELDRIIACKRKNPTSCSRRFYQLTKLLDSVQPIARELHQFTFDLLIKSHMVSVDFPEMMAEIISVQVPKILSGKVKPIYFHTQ
Outline: (§4)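 Adult male mice, 23–25 g, six per group, were used intact or castrated via the scrotal route under ether 5 days before the test. Castrates received 0.3 mg testosterone propionate daily. Compounds were injected daily in olive oil for nine days. Seminal vesicles were taken 24 h later, fixed in Bouin solution, dried overnight at 100 °C and weighed. Result is organ mg/body g ×100; % inhibition = [1 − treated/control] × 100.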

[6] = biological target: T1, Estrogen receptor (Mus musculus); assay: (§5) Estrogenic activity in uterotrophic assay in immature mice at 50.0 ug subcutaneous dose; assay type: functional; outline: as §2
[7] = tested on: MDA-MB-231; assay: Effect on [3H]thymidine incorporation into MDA-MB 231 human breast cancer cells at 1x10E-5 M; assay type: functional
Outline: (§6)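 Cells were seeded at ~2 × 10⁴ per well, treated from the next day in 0.1% DMSO, with DMSO controls. MCF-7 cells were held in charcoal-stripped NCS for 2 weeks, treated for 5 days and re-dosed on day 4. MDA-MB 231 cells were grown in McCoy 5a/10% NCS and treated for 2 days. At the end, 1 µCi [³H]thymidine per well was added for 2 h. Result is % T/C, mean of three experiments × six dishes.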

[8] = tested on: MCF7; assay: Effect on [3H]thymidine incorporation into MCF-7 human breast cancer cells at 1x10E-5 M; assay type: functional; outline: as §6
[9] = biological target: T2, Androgen receptor (Mus musculus); assay: Relative effect on seminal vesicle weight in adult and castrated mice at 100 ug dose; assay type: functional, tissue-based; outline: as §4
[10] = biological target: T3, Androgen Receptor (Bos taurus) (UniProt Q5EM59); assay: Relative binding affinity(RBA) for 50% displacement of [3H]mibolerone from Androgen receptor compared to testorone
T3 sequence (whole entry): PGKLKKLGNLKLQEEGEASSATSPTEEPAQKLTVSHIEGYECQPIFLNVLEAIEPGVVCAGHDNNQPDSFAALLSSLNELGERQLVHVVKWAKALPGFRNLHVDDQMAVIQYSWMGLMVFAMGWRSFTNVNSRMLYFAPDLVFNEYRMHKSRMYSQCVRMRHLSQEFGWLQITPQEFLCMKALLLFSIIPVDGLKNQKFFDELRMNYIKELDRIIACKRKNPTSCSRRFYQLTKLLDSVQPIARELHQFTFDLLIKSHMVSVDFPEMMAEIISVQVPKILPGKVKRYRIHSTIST
Outline: (§7)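 Receptor source was calf uterine cytosol (105000g supernatant, 3 mg/mL protein in assay). Buffers were Tris/EDTA pH 7.4, with NaN₃ for ER, molybdate/glycerol for AR, and sucrose for PR. Tracers were 1 nM [³H]estradiol, [³H]mibolerone or [³H]Org 2058. Incubation was at 0–4 °C for 16 h (ER) or 2 h (AR, PR), with 4–6 competitor concentrations. Nonspecific binding used 2 µM of the unlabeled hormone. Separation was by dextran-coated charcoal. RBA is the ratio of IC50 values for hormone and compound ×100, mean of two triplicate experiments.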

[11] = tested on: MCF7; assay: Effect on hormone-dependent MCF-7 human breast cancer cell proliferation at 1x10E-5 M; assay type: functional; outline: as §3
[12] = tested on: MDA-MB-231; assay: Cytostatic effect on hormone-independent MDA-MB 231 human breast cancer cell proliferation at 1x10E-5 M; assay type: functional; outline: as §3
[13] = tested on: MCF7; assay: Effect on hormone-dependent MCF-7 human breast cancer cell proliferation at 5x10E-6M; assay type: functional; outline: as §3
[14] = species on record: Bos taurus; assay: Relative binding affinity(RBA) as ratio of progesterone and compound required to displace [3H]-org 2058 binding to Progesterone receptor by 50%; outline: as §7
[15] = biological target: T2, Androgen receptor (Mus musculus); assay: Inhibition of seminal vesicle weight in intact mice at 100 ug
[16] = biological target: T2, Androgen receptor (Mus musculus); assay: Relative effect on seminal vesicle weight in adult and castrated mice at 1000 ug dose; assay type: functional, tissue-based; outline: as §4
[17] = biological target: T1, Estrogen receptor (Mus musculus); assay: Inhibition of 0.4 ug estrone-stimulated uterine growth in mice at 10.0 ug subcutaneous dose; assay type: functional
Outline: (§8)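 Immature 20-day-old female NMRI mice received sc injections on three consecutive days. Each injection held 0.4 µg estrone plus the compound in PEG/saline 1:1. […] Significance was tested by Mann-Whitney U test.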

[18] = tested on: MDA-MB-231; assay: Effect on [3H]-thymidine incorporation into MDA-MB 231 human breast cancer cells at 1x10E-6M; assay type: functional; outline: as §6
[19] = tested on: MCF7; assay: Effect on [3H]thymidine incorporation into MCF-7 human breast cancer cells at 5x10E-6M; assay type: functional; outline: as §6
[20] = tested on: MCF7; assay: Effect on [3H]thymidine incorporation into MCF-7 human breast cancer cells at 1x10E-6M; assay type: functional; outline: as §6
[21] = biological target: T1, Estrogen receptor (Mus musculus); assay: as §1; assay type: functional; outline: as §2; remark: listed apart in the source
[22] = biological target: T1, Estrogen receptor (Mus musculus); assay: as §5; assay type: functional; outline: as §2; remark: listed apart in the source
[23] = biological target: T1, Estrogen receptor (Mus musculus); assay: Inhibition of 0.4 ug estrone-stimulated uterine growth in mice at 2 ug subcutaneous dose; assay type: functional; outline: as §8
[24] = biological target: T1, Estrogen receptor (Mus musculus); assay: (§9) Estrogenic activity in uterotrophic assay in immature mice at 250 ug subcutaneous dose; assay type: functional; outline: as §2
[25] = biological target: T2, Androgen receptor (Mus musculus); assay: Inhibition of testosterone-stimulated seminal vesicle growth in castrated mice supplemented with 0.3 mg of TP at 1000.0 ug; assay type: functional; outline: as §4
[26] = biological target: T1, Estrogen receptor (Mus musculus); assay: (§10) Estrogenic activity in uterotrophic assay in immature mice at 10.0 ug subcutaneous dose; assay type: functional; outline: as §2
[27] = biological target: T1, Estrogen receptor (Mus musculus); assay: as §10; assay type: functional; outline: as §2; remark: listed apart in the source
[28] = biological target: T1, Estrogen receptor (Mus musculus); assay: as §9; assay type: functional; outline: as §2; remark: listed apart in the source
[29] = biological target: T1, Estrogen receptor (Mus musculus); assay: Inhibition of 0.4 ug estrone-stimulated uterine growth in mice at 50.0 ug subcutaneous dose; assay type: functional; outline: as §8
[30] = tested on: MDA-MB-231; assay: Effect on [3H]thymidine incorporation into MDA-MB 231 human breast cancer cells at 5x10E-6M; assay type: functional; outline: as §6
[31] = biological target: T1, Estrogen receptor (Mus musculus); assay: Inhibition of 0.4 ug estrone-stimulated uterine growth in mice at 250 ug subcutaneous dose; assay type: functional; outline: as §8
[32] = biological target: Estrogen receptor (Bos taurus) (UniProt Q9XSB5+P49884); assay: Relative binding affinity(RBA) for 50% displacement of [3H]-estradiol from Estrogen receptor compared to 17-beta-estradiol; assay type: protein assay; outline: as §7
[33] = biological target: T1, Estrogen receptor (Mus musculus); assay: (§11) Estrogenic activity in uterotrophic assay in immature mice at 40.0 ug subcutaneous dose; assay type: functional; outline: as §2
[34] = biological target: T1, Estrogen receptor (Mus musculus); assay: Estrogenic activity in uterotrophic assay in immature mice at 125 ug subcutaneous dose; assay type: functional; outline: as §2
[35] = biological target: T1, Estrogen receptor (Mus musculus); assay: Inhibition of 0.4 ug estrone-stimulated uterine growth in mice at 40.0 ug subcutaneous dose; assay type: functional; outline: as §8
[36] = biological target: T1, Estrogen receptor (Mus musculus); assay: as §11; assay type: functional; outline: as §2; remark: listed apart in the source

T1 sequence (O08537 whole entry, looked up): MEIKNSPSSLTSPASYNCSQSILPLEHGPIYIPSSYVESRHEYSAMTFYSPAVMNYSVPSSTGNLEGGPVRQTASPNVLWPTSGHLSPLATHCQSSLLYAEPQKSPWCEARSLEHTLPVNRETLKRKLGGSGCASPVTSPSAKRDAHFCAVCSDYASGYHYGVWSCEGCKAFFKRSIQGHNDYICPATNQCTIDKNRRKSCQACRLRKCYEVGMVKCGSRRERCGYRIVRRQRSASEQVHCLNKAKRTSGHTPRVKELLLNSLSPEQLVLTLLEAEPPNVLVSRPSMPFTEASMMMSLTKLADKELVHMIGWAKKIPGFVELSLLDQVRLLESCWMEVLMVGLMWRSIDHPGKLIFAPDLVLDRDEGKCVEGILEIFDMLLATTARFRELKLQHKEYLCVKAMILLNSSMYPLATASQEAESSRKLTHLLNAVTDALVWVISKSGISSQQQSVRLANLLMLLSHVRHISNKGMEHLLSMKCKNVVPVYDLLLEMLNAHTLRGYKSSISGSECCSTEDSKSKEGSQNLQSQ
T1 sequence (P19785 whole entry, looked up): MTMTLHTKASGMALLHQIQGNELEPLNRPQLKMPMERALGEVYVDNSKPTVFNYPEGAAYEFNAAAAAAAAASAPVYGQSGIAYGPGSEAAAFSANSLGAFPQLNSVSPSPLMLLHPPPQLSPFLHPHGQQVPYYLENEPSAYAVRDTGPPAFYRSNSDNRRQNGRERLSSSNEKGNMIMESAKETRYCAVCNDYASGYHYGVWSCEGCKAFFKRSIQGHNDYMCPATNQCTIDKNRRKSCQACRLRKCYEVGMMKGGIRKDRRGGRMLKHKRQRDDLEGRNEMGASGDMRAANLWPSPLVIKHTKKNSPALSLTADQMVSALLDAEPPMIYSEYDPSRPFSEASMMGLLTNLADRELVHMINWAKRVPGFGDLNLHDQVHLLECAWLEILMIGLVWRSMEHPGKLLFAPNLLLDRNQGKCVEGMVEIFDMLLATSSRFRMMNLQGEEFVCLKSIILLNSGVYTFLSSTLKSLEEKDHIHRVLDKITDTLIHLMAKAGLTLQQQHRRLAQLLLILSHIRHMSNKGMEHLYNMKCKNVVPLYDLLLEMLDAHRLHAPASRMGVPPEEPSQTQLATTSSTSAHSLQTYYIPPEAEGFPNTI

SMILES: CCC1Cc2cc(OC(C)=O)ccc2-c2cc3ccc(OC(C)=O)cc3n21 (stereo unspecified)
- Effect [1]: 11.5
- T/C [2]: 67%
- T/C [3]: 11%
- T/C [4]: 98%
- Relative seminal vesicle weight [5]: 200
- Effect [6]: 18.5
- T/C [7]: 8%
- T/C [8]: 2%
- Relative seminal vesicle weight [9]: 156
- RBA [10]: 2.5
- T/C [11]: 6%
- T/C [12]: 11%
- T/C [13]: 39%
- RBA [14]: 0.05
- inhibition [15]: 21%
- Relative seminal vesicle weight [16]: 121
- inhibition [17]: 17.4%
- T/C [18]: 93%
- T/C [19]: 24%
- T/C [20]: 42%
- Effect [21]: 49.6
- Effect [22]: 18.5
- inhibition [23]: 2.8%
- Effect [24]: 40.5
- inhibition [25]: 12%
- Effect [26]: 44.5
- Effect [27]: 15.7
- Effect [28]: 48.2
- inhibition [29]: 31%
- T/C [30]: 11%
- inhibition [31]: 6.8%
- RBA [32]: 4

SMILES: CCC1Cc2cc(OC(C)=O)c(OC(C)=O)cc2-c2cc3cc(OC(C)=O)ccc3n21 (stereo unspecified)
- Effect [33]: 49.7
- Effect [1]: 21.2
- Effect [34]: 55.8
- T/C [2]: 89%
- T/C [3]: 62%
- T/C [4]: 100%
- T/C [7]: 38%
- T/C [8]: 3%
- RBA [10]: < 0.01
- T/C [11]: 22%
- T/C [12]: 51%
- T/C [13]: 39%
- RBA [14]: 0.04
- T/C [18]: 77%
- T/C [19]: 11%
- T/C [20]: 95%
- inhibition [23]: 11.7%
- inhibition [35]: 15.7%
- Effect [36]: 42.8
- T/C [30]: 35%
- RBA [32]: 2.9

SMILES: CC(=O)Oc1ccc2c(c1)CCn1c-2cc2ccc(OC(C)=O)cc21
- RBA [10]: 0.2
- RBA [14]: 0.01
- RBA [32]: 0.16
